Experiments:
Ba/F3:JAK2V617F cells = test: Growth inhibition, Ba/F3:JAK2V617F cells; type: cell-based, mouse; conditions: 72 hours
Procedure, shortened: (§1)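 Cells grown 72 h with varying concentrations of test compound. Media: Ba/F3:JAK2V617F in RPMI 1640 with 10% FBS plus 1% WEHI-3B conditioned medium (IL-3 source); 32D:p210T315I in IMDM with 10% FBS; K562 in RPMI 1640 with 10% FBS; HEL and SET-2 in RPMI 1640 with 20% and 10% heat-inactivated FBS. Viability by Trypan blue exclusion; GI50 from percent viable cells plotted against drug concentration.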

[1] = tested on: JAK2 phosphorylation in Ba/F3:JAK2V617F cells; test: JAK2 phosphorylation in IL-3-stimulated Ba/F3:JAK2V617F cells; type: cell-based, mouse; conditions: 2 hours, with recombinant IL-3
Procedure, shortened: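 Mid-log-phase Ba/F3:JAK2V617F cells were treated 2 h with the test compound at the indicated concentrations, including 1 h with 5 ng/mL recombinant mouse IL-3. Washed cells were lysed in detergent buffer. 50 µg of clarified lysate was run on SDS-PAGE and immunoblotted with anti-phospho-JAK2 (Tyr1007/1008). Blots were stripped and reprobed for total JAK2.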

HEL cells = test: Growth inhibition, HEL cells; type: cell-based, human; conditions: 72 hours
Procedure, shortened: as §1

[2] = target: recombinant V617F mutant JAK2 (aa 532-1132) (Homo sapiens, UniProt O60674, V617F); test: Radiometric kinase assay, recombinant V617F mutant JAK2; type: biochemical; conditions: read-out: IC50, kinase activity of mutant JAK2 (V617F); JAK2-V617F aa 532-1132, GST-Abltide substrate, 20 μM ATP
Sequence of recombinant V617F mutant JAK2 (aa 532-1132) (O60674 532-1132 V617F): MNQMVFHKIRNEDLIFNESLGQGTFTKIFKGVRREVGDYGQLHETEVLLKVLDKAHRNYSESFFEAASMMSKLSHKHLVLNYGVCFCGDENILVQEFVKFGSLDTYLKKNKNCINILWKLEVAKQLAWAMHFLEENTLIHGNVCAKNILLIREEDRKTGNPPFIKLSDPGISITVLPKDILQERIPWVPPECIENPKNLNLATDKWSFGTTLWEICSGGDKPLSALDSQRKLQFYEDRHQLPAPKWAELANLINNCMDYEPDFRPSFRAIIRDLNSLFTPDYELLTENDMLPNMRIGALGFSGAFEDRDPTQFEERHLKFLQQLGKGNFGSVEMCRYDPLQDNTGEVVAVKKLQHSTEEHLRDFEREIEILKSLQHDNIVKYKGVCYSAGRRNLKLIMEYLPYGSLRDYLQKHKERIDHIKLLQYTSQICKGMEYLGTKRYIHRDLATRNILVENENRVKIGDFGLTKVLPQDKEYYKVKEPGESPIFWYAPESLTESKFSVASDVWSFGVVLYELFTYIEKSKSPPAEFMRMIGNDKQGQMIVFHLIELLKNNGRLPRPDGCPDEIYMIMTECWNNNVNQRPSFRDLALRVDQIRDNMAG

SET2 cells = test: Growth inhibition, SET-2 cells; type: cell-based, human; conditions: SET2 cells (hemizygous V617F), 72 hours
Procedure, shortened: as §1

K562 cells = test: Growth inhibition, K562 cells; type: cell-based; conditions: Homo sapiens, K562, 72 h
Procedure, shortened: as §1

[3] = tested on: STAT-5 phosphorylation in 32D:p210T315I cells; test: STAT-5 phosphorylation in 32D:p210T315I cells; type: cell-based, murine; conditions: 2 hours
Procedure, shortened: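 Exponentially growing 32D:p210T315I cells, kept in IMDM with 10% FBS, were given the test compound at the indicated concentrations for 2 h. They were then PBS-washed and lysed in detergent buffer. 50 µg of clarified lysate underwent SDS-PAGE and Western blotting for phospho-STAT-5.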

32D:p210T315I cells = test: Growth inhibition, 32D:p210T315I cells; type: cell-based, murine; conditions: Mus musculus, 72 h
Procedure, shortened: as §1

Compound | GI50 (Ba/F3:JAK2V617F cells) [µM] | inhibition of JAK2 phosphorylation in cells [1] | GI50 (HEL cells) [µM] | IC50 [2] [µM] | GI50 (SET2 cells) [µM] | GI50 (K562 cells) [µM] | inhibition of STAT-5 phosphorylation [3] | GI50 (32D:p210T315I cells) [µM]
N#C/C(=C/c1ccc(O)c(O)c1)C(=O)NCc1ccccc1 [AG490] | 1 | did not inhibit JAK2 phosphorylation | > 20 | 33.1 | > 20 | – | – | –
Cc1ccc(NC(=O)c2ccc(CN3CCN(C)CC3)cc2)cc1Nc1nccc(-c2cccnc2)n1 [imatinib] | – | – | – | – | – | 0.1 to 0.2 | failed to do so | 20 to 30

— paper PMC2921666 (Genes & cancer, 2010)
